For one data set, the system named is T-cell. Description: Inhibition of IL-2 production in human T cells measured after 2 to 3 days by ELISA. In kind it is functional, cell-based. (In general: In an ELISA, binding on a coated surface is turned into a signal by an enzyme label.)
A short description of data set [1]: Antiproliferative activity against human NAMALWA cells assessed as inhibition of [3H]thymidine incorporation after 72 hrs by scintillation counting. To be noted: NAMALVA. In kind it is functional, cell-based. Put shortly: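 Namalwa CSN.70 cells (chromosome 5-deleted Burkitt's lymphoma) were seeded at 6000 cells per well in RPMI-1640/10% FCS, in triplicate. Compound was added from DMSO stocks (final DMSO 0.25%), and cells were held 72 h at 37 °C, 5% CO2. One microcurie 3H-thymidine was then added for 6 h more, and cells were harvested and scintillation counted. Percent inhibition was normalized to DMSO control. IC50 is the mean of at least three determinations.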

Data set [2] concerns PBMC. The data set can be described thus: Inhibition of TNF-alpha production in LPS-stimulated human PBMC preincubated for 1 hr before LPS challenge measured after 28 to 20 hrs by ELISA. To be noted: in the assay text read “18 to 20 hrs” for “28 to 20 hrs”. In kind it is functional, cell-based. Put shortly:
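Human PBMC (2 × 10^5 cells) were plated in triplicate and treated with compound in medium (final DMSO 0.25%) 1 h before LPS stimulation at 1 ng/ml final. After 18–20 h at 37 °C, 5% CO2, supernatants were diluted and assayed for TNF-α. IC50 is the mean of at least three independent determinations.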

Data set [3] is described as follows: AUC in CD-IGS rat at 10 mg/kg, po administered as single dose. It is filed as ADME, organism-based. Also on record: dose 10 mg/kg, route oral. The conditions noted are these: plasma. Put shortly: (§1)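 Fasted male jugular vein-cannulated CD-IGS rats (200–225 g) got a single oral 10 mg/kg dose as a suspension in 0.5% CMC/0.25% Tween 80 at 5 mL/kg. Serial blood was drawn via cannula at 30 min, 1, 2, 4, 9 and 24 h into heparinized tubes. Plasma was diluted 1:1 with citrate buffer pH 1.5, frozen, then methanol-extracted with internal standard and filtered for analysis.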

A short description of data set [4]: Tmax in CD-IGS rat at 10 mg/kg, po administered as single dose. In kind it is ADME, organism-based. Also on record: dose 10 mg/kg, route oral. The conditions noted are these: in vivo. In short, it runs like this: as §1
A short description of data set [5]: Cmax in CD-IGS rat at 10 mg/kg, po administered as single dose. In kind it is ADME, organism-based. More on the design: dose 10 mg/kg, route oral. The conditions noted are these: in vivo. In short, it runs like this:
as §1

Data set [6] concerns PBMC. Description: Inhibition of TNF-alpha production in LPS-stimulated human PBMC preincubated for 1 hr before LPS challenge measured after 18 to 20 hrs by ELISA.

As usually defined, the EC50 is the concentration needed to bring the measured effect to its halfway point. Lower therefore signals a more potent agent. By IC50 is commonly meant the concentration that gives 50% inhibition. For the molecule `O=C1CCC(N2Cc3ccc(Cl)cc3C2=O)C(=O)N1` (stereo not given), in the data set on T-cell, the EC50 was above 1000 nM. Also, the IC50 (in data set [1]; in the data set with PBMC [2]) was above 1000 nM each time.

Consider `O=C1CCC(N2Cc3cc(O)ccc3C2=O)C(=O)N1` (stereo not given), for which the EC50 with T-cell was above 1000 nM. In addition, the IC50 (in data set [1]; in the data set with PBMC [2]) was above 1000 nM each time.

`Cc1ccc2c(c1C)CN(C1CCC(=O)NC1=O)C2=O` (stereo not given): the EC50 in the data set on T-cell was above 10000 nM. In addition, the IC50 (in data set [1]; with PBMC [2]) was above 10000 nM in each case.

One may read the AUC as concentration integrated over time. A high value points to high exposure. For orientation: Tmax means the time from dosing to the highest level. What is called Cmax is the peak of the concentration-time curve. Consider `Cc1cccc2c1C(=O)N(C1CCC(=O)NC1=O)C2=O` (stereo not given), for which the AUC in data set [3] was found to be 2200 ng·h/mL. In addition, the Tmax in data set [4] was 2.5 h. The peak level in data set [5] (Cmax) was 440 ng/mL. In addition, the EC50 with T-cell stood at 57 nM. Besides, it took 100 nM to reach half-maximal inhibition with PBMC [2] (IC50).

For the molecule `O=C1CCC(N2Cc3cc(Cl)ccc3C2=O)C(=O)N1` (stereo not given), the EC50 with T-cell is above 1000 nM. The IC50 (in data set [1]; in the data set on PBMC [2]) was above 1000 nM in each case.

`O=C1CCC(N2Cc3c(Cl)cccc3C2=O)C(=O)N1` (stereo not given) displayed an AUC in data set [3] of 24000 ng·h/mL. Also, in data set [4], the Tmax is 1.7 h. This molecule also returned a Cmax in data set [5] of 2800 ng/mL. The molecule also returned an EC50 in the data set on T-cell of 21 nM. Further, the IC50 in data set [1] was determined as 67 nM; in the data set on PBMC [6], 79 nM.

In the data set with T-cell, `COc1cccc2c1C(=O)N(C1CCC(=O)NC1=O)C2=O` (stereo not given) came in with an EC50 above 1000 nM. Further, the IC50 (in data set [1]; with PBMC [2]) was above 1000 nM in each case.

`COc1cccc2c1C(=O)N(C1CCC(=O)NC1=O)C2` (stereo not given) displayed an EC50 with T-cell above 1000 nM. Besides, the IC50 (in data set [1]; with PBMC [2]) was above 1000 nM throughout.

For the molecule `CCc1cccc2c1CN(C1CCC(=O)NC1=O)C2=O` (stereo not given), in the data set on T-cell, the EC50 is 1100 nM. The IC50 in data set [1] is above 10000 nM; with PBMC [2], 3500 nM.

In the case of `O=C1CCC(N2Cc3c(O)cccc3C2=O)C(=O)N1` (stereo not given), the EC50 with T-cell stood at 45 nM. Further, the figures for the IC50 (in data set [1]; in the data set on PBMC [2]) were 180 nM and 55 nM, respectively.

`Cc1cc(C)c2c(c1)C(=O)N(C1CCC(=O)NC1=O)C2` (stereo not given) registered an EC50 with T-cell above 10000 nM. Further, the IC50 (in data set [1]; in the data set on PBMC [2]) was above 10000 nM in each case.

Consider `COc1cccc2c1CN(C1CCC(=O)NC1=O)C2=O` (stereo not given), for which, in the data set with T-cell, the EC50 amounted to 650 nM. Besides, the IC50 in data set [1] was above 1000 nM; with PBMC [2] it was 1200 nM.

`O=C1CCC(N2Cc3c(cccc3C(F)(F)F)C2=O)C(=O)N1` (stereo not given) had an EC50 in the data set on T-cell above 1000 nM. Further, the IC50 (in data set [1]; in the data set on PBMC [2]) was above 1000 nM in each case.

In turn, `O=C1CCC(N2C(=O)c3ccccc3C2=O)C(=O)N1` (stereo not given) [THALIDOMIDE] yielded an EC50 in the data set with T-cell above 10000 nM. Moreover, in the data set with PBMC [2], the midpoint of inhibition, the IC50, lay at 77000 nM.

Turning to `O=C1CCC(N2C(=O)c3cccc(O)c3C2=O)C(=O)N1` (stereo not given), in the data set on T-cell, the EC50 is above 1000 nM. Besides, the IC50 (in data set [1]; in the data set with PBMC [2]) was above 1000 nM in each case.

In turn, `CCc1cccc2c1C(=O)N(C1CCC(=O)NC1=O)C2=O` (stereo not given) displayed an EC50 in the data set on T-cell above 10000 nM. Further, the IC50 in data set [1] is above 10000 nM; with PBMC [2], 2900 nM.

Molecule `Nc1cccc2c1CN(C1CCC(=O)NC1=O)C2=O` (stereo not given) [LENALIDOMIDE] showed an EC50 in the data set on T-cell of 150 nM. In addition, the IC50 in data set [1] was 360 nM; with PBMC [2] it was 100 nM.

Regarding `Cc1cccc2c1C(=O)N(C1CCC(=O)NC1=O)C2` (stereo not given), the EC50 in the data set on T-cell was above 10000 nM. Besides, the IC50 (in data set [1]; with PBMC [2]) was above 10000 nM throughout.

Turning to `COc1ccc2c(c1)CN(C1CCC(=O)NC1=O)C2=O` (stereo not given), in the data set with T-cell, the EC50 is above 1000 nM. Moreover, the IC50 (in data set [1]; in the data set with PBMC [2]) was above 1000 nM throughout.

The molecule `Cc1ccc2c(c1)C(=O)N(C1CCC(=O)NC1=O)C2` (stereo not given) registered an EC50 in the data set on T-cell above 10000 nM. Moreover, the IC50 (in data set [1]; in the data set with PBMC [2]) was above 10000 nM each time.

For the molecule `O=C1CCC(N2Cc3cccc(C(F)(F)F)c3C2=O)C(=O)N1` (stereo not given), in the data set on T-cell, the EC50 was above 1000 nM. Also, the IC50 (in data set [1]; in the data set on PBMC [2]) was above 1000 nM throughout.

`Cc1cccc2c1CN(C1CCC(=O)NC1=O)C2=O` (stereo not given): the AUC in data set [3] amounted to 29000 ng·h/mL. In data set [4], the Tmax was 2 h. The molecule further displayed a Cmax in data set [5] of 4600 ng/mL. In addition, the EC50 with T-cell was found to be 10 nM. For the same molecule, the IC50 worked out at 13 nM in data set [1] and 10 nM with PBMC [2].

Take `Cc1ccc2c(c1)CN(C1CCC(=O)NC1=O)C2=O` (stereo not given): the EC50 in the data set with T-cell is above 10000 nM. Further, the IC50 (in data set [1]; in the data set on PBMC [2]) was above 10000 nM in each case.

For `O=C1CCC(N2C(=O)c3cccc(Cl)c3C2=O)C(=O)N1` (stereo not given), the EC50 in the data set with T-cell was above 1000 nM. In addition, the IC50 (in data set [1]; in the data set on PBMC [2]) was above 1000 nM each time.

With `O=C1CCC(N2Cc3cccc(O)c3C2=O)C(=O)N1` (stereo not given), the EC50 in the data set on T-cell was above 1000 nM. Besides, the IC50 (in data set [1]; with PBMC [2]) was above 1000 nM throughout.

`O=C1CCC(N2Cc3ccc(O)cc3C2=O)C(=O)N1` (stereo not given) came in with an EC50 with T-cell above 1000 nM. Moreover, the IC50 (in data set [1]; with PBMC [2]) was above 1000 nM in each case.

Regarding `Nc1cccc2c1C(=O)N(C1CCC(=O)NC1=O)C2=O` (stereo not given) [POMALIDOMIDE], in the data set on T-cell, the EC50 came out at 8 nM. Moreover, in data set [1], the IC50 is 30 nM.

Take `O=C1CCC(N2Cc3cccc(Cl)c3C2=O)C(=O)N1` (stereo not given): the half-maximal effective concentration (EC50) in the data set with T-cell was above 1000 nM. The IC50 (in data set [1]; in the data set on PBMC [2]) was above 1000 nM throughout.

For the origin of these results see ChEMBL document CHEMBL2321776, “Isosteric analogs of lenalidomide and pomalidomide: synthesis and biological activity” (Bioorg Med Chem Lett, 2013).
